23 molecules from ChEMBL document CHEMBL1123661, “Structural alterations that differentially affect the mutagenic and antitrichomonal activities of 5-nitroimidazoles” (J Med Chem, 1987) can be followed below.

Values after ≈ are worked out from the molar mass of the structure shown.

Data set [1] relates to Salmonella typhimurium TA100. The experiment in a line: The Mutagenicity was determined in Salmonella typhimurium TA100 relative to compound 20; ND means not detectable.
Data set [2] deals with Tritrichomonas suis. The experiment in a line: In vitro anti-trichomonal activity against Trichomonas foetus-Ortho strain-2. Type of data set: functional. Conditions: read-out: ED50 (the source's name). Put shortly: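 Trichomonas foetus Ortho strain 2 was grown in Diamond's medium with gentamycin (24 μg/mL) and 10% calf serum. 2×10^6 trichomonads were added to 1.8 mL medium. Compound was given in water or Me₂SO (final ≤1%, with solvent controls) over a range bracketing the EC₅₀. Motile survivors were counted after 24 h at 37 °C. The value is the mean of two or three determinations.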

The subject of data set [3] is Salmonella typhimurium TA100. The experiment in a line: The Mutagenicity in Salmonella typhimurium TA100 relative to Ronidazole.
The nature of data set [4]: Safety index. Type of data set: toxicity. Conditions: read-out: Safety index. Put shortly:
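Index derived as [(ED₅₀ of reference × mutagenicity of reference)]/(ED₅₀ × mutagenicity), using the antitrichomonal ED₅₀ and the TA100 mutagenicity (relative to reference) measured here.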

Turning to `Cc1nc(F)c([N+](=O)[O-])n1C`, the Mutagenicity result in data set [1] is “Not detectable”. The EC50 in data set [2] is 14.5 µg/mL (≈ 91.1 µM).
As for `Cc1ncc([N+](=O)[O-])n1CCO` [METRONIDAZOLE], the EC50 in data set [2] was 0.4 µg/mL (≈ 2.34 µM).
In turn, `Cn1c([N+](=O)[O-])cnc1COC(N)=O` [RONIDAZOLE] displayed a Mutagenicity in data set [3] of 100%. Also, the selectivity ratio in data set [4] was 1. For the same molecule, the EC50 in data set [2] came to 0.4 µg/mL (≈ 2 µM).
Take `Cc1nc(C)n(C)c1[N+](=O)[O-]`: in data set [3], the Mutagenicity came to 0.4%. Moreover, the selectivity ratio in data set [4] turned out to be 3.1. Besides, in data set [2], the EC50 came to 32 µg/mL (≈ 206 µM).
The corresponding values for `Cc1nc(C)n(CCO)c1[N+](=O)[O-]` are 0.3%, 6.2 and 21.5 µg/mL (≈ 116 µM).
The corresponding values for `Cc1nc(CCO)c([N+](=O)[O-])n1C` are 0.28%, 71 and 2 µg/mL (≈ 10.8 µM).
The corresponding values for `Cc1ncc([N+](=O)[O-])n1C` [DIMETRIDAZOLE] are 15%, 8.9 and 0.3 µg/mL (≈ 2.13 µM).
`CC(=O)Oc1cc(C(=O)OCc2ncc([N+](=O)[O-])n2C)cc(OC(C)=O)c1OC(C)=O`: the Mutagenicity in data set [3] was 26%. For the same molecule, in data set [4], the selectivity ratio is 0.6. Further, in data set [2], the EC50 amounted to 2.35 µg/mL (≈ 5.4 µM).
The corresponding values for `Cn1c(CO)nc(CCO)c1[N+](=O)[O-]` are 1%, 2 and 20 µg/mL (≈ 99.4 µM).
As to `Cc1nc(CCOC(=O)C(C)(C)C)c([N+](=O)[O-])n1C`, the Mutagenicity in data set [3] came to 2.6%. Besides, the selectivity ratio in data set [4] is 1.4. Moreover, in data set [2], the EC50 turned out to be 11 µg/mL (≈ 40.8 µM).
The corresponding values for `Cn1cnc(F)c1[N+](=O)[O-]` are 16%, 0.7 and 3.6 µg/mL (≈ 24.8 µM).
For the molecule `CC(=O)Oc1cc(C(=O)OCCn2c([N+](=O)[O-])cnc2-c2ccc(F)cc2)cc(OC(C)=O)c1OC(C)=O`, the Mutagenicity in data set [3] stood at 17%. Moreover, the selectivity ratio in data set [4] is 0.6. Moreover, the EC50 in data set [2] came out at 3.9 µg/mL (≈ 7.37 µM).
With `Cc1nc(COC(N)=O)n(C)c1[N+](=O)[O-]`, the Mutagenicity in data set [3] amounted to 2%. In addition, in data set [4], the selectivity ratio came to 20. The EC50 in data set [2] is 1 µg/mL (≈ 4.67 µM).
The corresponding values for `Cn1c([N+](=O)[O-])cnc1CO` are 16%, 1.6 and 1.6 µg/mL (≈ 10.2 µM).
The corresponding values for `CC(=O)Oc1cc(C(=O)OCCn2c([N+](=O)[O-])cnc2C)cc(OC(C)=O)c1OC(C)=O` are 0.23%, 26 and 6.6 µg/mL (≈ 14.7 µM).
With `Cc1nc(-c2ccc(F)cc2)n(C)c1[N+](=O)[O-]`, the Mutagenicity in data set [3] is recorded as 15%. Besides, the selectivity ratio in data set [4] turned out to be 0.27. Moreover, in data set [2], the EC50 was 10 µg/mL (≈ 42.5 µM).
The corresponding values for `CC(=O)OCCc1nc(C)n(C)c1[N+](=O)[O-]` are 1%, 14 and 2.8 µg/mL (≈ 12.3 µM).
The corresponding values for `COc1cc(C(=O)OCCn2c([N+](=O)[O-])cnc2C)cc(OC)c1OC` are 12%, 2.5 and 1.35 µg/mL (≈ 3.7 µM).
The corresponding values for `Cc1nc(Br)c([N+](=O)[O-])n1C` are 8%, 0.65 and 0.75 µg/mL (≈ 3.41 µM).
As for `Cn1c([N+](=O)[O-])cnc1CCO`, the Mutagenicity in data set [3] is 19%.
`Cn1c(-c2ccc(F)cc2)nc(CCO)c1[N+](=O)[O-]` returned a Mutagenicity in data set [3] of 8%. Moreover, the selectivity ratio in data set [4] is 0.65. For the same molecule, in data set [2], the EC50 was found to be 7.7 µg/mL (≈ 29 µM).
The corresponding values for `Cn1c([N+](=O)[O-])cnc1-c1ccc(F)cc1` are 300%, 0.53 and 0.25 µg/mL (≈ 1.13 µM).
With `Cc1nc(CCO)n(C)c1[N+](=O)[O-]`, the Mutagenicity in data set [3] was determined as 0.8%.
